What was measured:
[1] = system: SW-620; experiment: Growth inhibition of human SW620 cells incubated for 48 hrs by sulforhodamine B assay; assay type: functional; settings: SW-620, 48 h
Procedure, shortened: (§1)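 NCI-60 screen run at NCI. Cells grown in RPMI medium with 5% FBS and 2 mM L-glutamine, plated at 5,000–40,000 cells/well, and preincubated 24 h at 37 °C. Time-zero plates were TCA-fixed. Compounds came from DMSO stocks and were tested at five concentrations from 10^-4 to 10^-8 M for 48 h. Cells were then TCA-fixed, stained with 0.4% SRB, and OD read at 515 nm. GI50 is the concentration giving a 50% reduction in net protein increase versus control.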

[2] = system: SK-MEL-5; experiment: Growth inhibition of human SK-MEL-5 cells incubated for 48 hrs by sulforhodamine B assay; assay type: functional; settings: SK-MEL-5, 48 h
Procedure, shortened: (§2)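 NCI-60 screen. Compounds were dosed at five concentrations spanning 10^-4 to 10^-8 M for 48 h at 37 °C. Cells were TCA-fixed, stained with 0.4% SRB and read at 515 nm against time-zero and vehicle controls. GI50 is the concentration giving a 50% reduction in net protein increase.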

[3] = system: SK-MEL-2; experiment: Growth inhibition of human SK-MEL-2 cells incubated for 48 hrs by sulforhodamine B assay; assay type: functional; settings: SK-MEL-2, 48 h; procedure, shortened: as §2
[4] = system: M14; experiment: Growth inhibition of human M14 cells incubated for 48 hrs by sulforhodamine B assay; assay type: functional; settings: M14, 48 h; procedure, shortened: as §2
[5] = system: SNB-75; experiment: Growth inhibition of human SNB75 cells incubated for 48 hrs by sulforhodamine B assay; assay type: functional; settings: SNB-75, 48 h; procedure, shortened: as §1
[6] = system: IGROV-1; experiment: Growth inhibition of human IGROV1 cells incubated for 48 hrs by sulforhodamine B assay; assay type: functional; settings: IGROV-1, 48 h; procedure, shortened: as §2
[7] = system: 786-0; experiment: Growth inhibition of human 786-0 cells incubated for 48 hrs by sulforhodamine B assay; assay type: functional; settings: 786-0, 48 h; procedure, shortened: as §2
[8] = system: MDA-MB-468; experiment: Growth inhibition of human MDA-MB-468 cells incubated for 48 hrs by sulforhodamine B assay; assay type: functional; settings: MDA-MB-468, 48 h; procedure, shortened: as §2
[9] = system: TK-10; experiment: Growth inhibition of human TK10 cells incubated for 48 hrs by sulforhodamine B assay; assay type: functional; settings: TK-10, 48 h; procedure, shortened: as §1
[10] = system: EKVX; experiment: Growth inhibition of human EKVX cells incubated for 48 hrs by sulforhodamine B assay; assay type: functional; procedure, shortened: as §2
[11] = system: OVCAR-3; experiment: Growth inhibition of human OVCAR3 cells incubated for 48 hrs by sulforhodamine B assay; assay type: functional; settings: OVCAR-3, 48 h; procedure, shortened: as §2
[12] = Potency index, ratio of melampomagnolide-B EC50 to compound EC50 for human M9-ENL1 cells; assay type: functional
Procedure, shortened: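 M9-ENL1 AML cells, derived by MLL-ENL transduction of human blood cells, were plated at 10^6 cells/mL in alpha-MEM with 5% human plasma, 20% FBS, SCF, IL-3, IL-7 and FLT3 ligand. Exposure was 24 h. Non-apoptotic (Annexin V/7-AAD double-negative) fraction was normalized to vehicle, in triplicate, to give EC50. PTL and MMB were run as reference controls.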

[13] = system: T47D; experiment: Growth inhibition of human T47D cells incubated for 48 hrs by sulforhodamine B assay; assay type: functional; procedure, shortened: as §1
[14] = system: MDA-MB-231; experiment: Growth inhibition of human MDA-MB-231/ATCC cells incubated for 48 hrs by sulforhodamine B assay; assay type: functional; settings: MDA-MB-231, 48 h; procedure, shortened: as §2
[15] = system: SR; experiment: Growth inhibition of human SR cells incubated for 48 hrs by sulforhodamine B assay; assay type: functional; procedure, shortened: as §1
[16] = system: HOP-62; experiment: Growth inhibition of human HOP62 cells incubated for 48 hrs by sulforhodamine B assay; assay type: functional; settings: HOP-62, 48 h; procedure, shortened: as §2
[17] = system: MDA-MB-435; experiment: Growth inhibition of human MDA-MB-435 cells incubated for 48 hrs by sulforhodamine B assay; assay type: functional; settings: MDA-MB-435, 48 h; procedure, shortened: as §2
[18] = system: Hs-578T; experiment: Growth inhibition of human Hs 578T cells incubated for 48 hrs by sulforhodamine B assay; assay type: functional; procedure, shortened: as §2
[19] = system: COLO 205; experiment: Growth inhibition of human COLO205 cells incubated for 48 hrs by sulforhodamine B assay; assay type: functional; settings: COLO 205, 48 h; procedure, shortened: as §2
[20] = system: CAKI-1; experiment: Growth inhibition of human Caki1 cells incubated for 48 hrs by sulforhodamine B assay; assay type: functional; settings: CAKI-1, 48 h; procedure, shortened: as §2
[21] = system: PC-3; experiment: Growth inhibition of human PC3 cells incubated for 48 hrs by sulforhodamine B assay; assay type: functional; settings: PC-3, 48 h; procedure, shortened: as §2
[22] = system: DU-145; experiment: Growth inhibition of human DU145 cells incubated for 48 hrs by sulforhodamine B assay; assay type: functional; settings: DU-145, 48 h; procedure, shortened: as §2
[23] = system: OVCAR-4; experiment: Growth inhibition of human OVCAR4 cells incubated for 48 hrs by sulforhodamine B assay; assay type: functional; settings: OVCAR-4, 48 h; procedure, shortened: as §2
[24] = system: ACHN; experiment: Growth inhibition of human ACHN cells incubated for 48 hrs by sulforhodamine B assay; assay type: functional; procedure, shortened: as §2
[25] = system: BT-549; experiment: Growth inhibition of human BT549 cells incubated for 48 hrs by sulforhodamine B assay; assay type: functional; settings: BT-549, 48 h; procedure, shortened: as §2
[26] = Induction of apoptosis in AML02 cells isolated from acute myelogenous leukemia patient after 24 hrs by annexin V/7-AAD/propidium iodide staining-based flow cytometric method; assay type: functional, cell-based; settings: Homo sapiens
Procedure, shortened: (§3)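 Primary AML specimens from consenting patients were Ficoll-separated and some were cryopreserved. Cells were held 1 h in serum-free IMDM with 20% BIT 9500, LDL and beta-mercaptoethanol before drug. Drugs were diluted from DMSO stock into PBS, final DMSO ≤0.5%. Dosing was 0.5–10 μM for 24 h. Annexin V/7-AAD flow cytometry scored double-negative (non-apoptotic) cells, normalized to vehicle, in triplicate, and EC50 came from dose-response curves.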

[27] = Induction of apoptosis in AML01 cells isolated from acute myelogenous leukemia patient after 24 hrs by annexin V/7-AAD/propidium iodide staining-based flow cytometric method; assay type: functional, cell-based; settings: Homo sapiens, AML01, 24 h; procedure, shortened: as §3
[28] = Induction of apoptosis in AML03 cells isolated from acute myelogenous leukemia patient after 24 hrs by annexin V/7-AAD/propidium iodide staining-based flow cytometric method; assay type: functional, cell-based; settings: Homo sapiens; procedure, shortened: as §3
[29] = Induction of apoptosis in AML04 cells isolated from acute myelogenous leukemia patient after 24 hrs by annexin V/7-AAD/propidium iodide staining-based flow cytometric method; assay type: functional, cell-based; settings: Homo sapiens; procedure, shortened: as §3

Structure (SMILES) | GI50 [1] | GI50 [2] | GI50 [3] | GI50 [4] | GI50 [5] | GI50 [6] | GI50 [7] | GI50 [8] | GI50 [9] | GI50 [10] | GI50 [11] | Ratio IC50 [12] | GI50 [13] | GI50 [14] | GI50 [16] | GI50 [17] | GI50 [18] | GI50 [19] | GI50 [20] | GI50 [23] | further results
C=C1C(=O)O[C@@H]2[C@H]3O[C@]3(C)CC/C=C(/COC(=O)c3cc4cc(F)ccc4[nH]3)CC[C@@H]12 | 1430 nM | 1850 nM | 1950 nM | 1890 nM | 11100 nM | 1440 nM | 1780 nM | 1860 nM | 1830 nM | 1580 nM | 1200 nM | 2 - 20 | 1560 nM | 1590 nM | 2920 nM | 1500 nM | 2950 nM | 1640 nM | 1200 nM | 1670 nM | GI50 [15]: 2030 nM; GI50 [21]: 1700 nM; GI50 [22]: 1670 nM; GI50 [24]: 1460 nM
C=C1C(=O)O[C@@H]2[C@H]3O[C@]3(C)CC/C=C(/COC(=O)c3cc4cc(Cl)ccc4[nH]3)CC[C@@H]12 | 1400 nM | 1910 nM | 1730 nM | 1470 nM | 570 nM | 1380 nM | 1510 nM | 1890 nM | 1750 nM | 1400 nM | 1250 nM | 2 - 20 | 1340 nM | 1320 nM | 2220 nM | 1240 nM | 2250 nM | 1720 nM | 1190 nM | 1330 nM | GI50 [15]: 770 nM; GI50 [21]: 2420 nM; GI50 [25]: 1310 nM; GI50 [24]: 1350 nM
C=C1C(=O)O[C@@H]2[C@H]3O[C@]3(C)CC/C=C(/COC(=O)c3cc4cc(OC)ccc4[nH]3)CC[C@@H]12 | 640 nM | 1740 nM | 1600 nM | 1270 nM |  | 1480 nM | 1270 nM | 1130 nM | 1280 nM | 1500 nM | 930 nM | 2 - 20 | 1300 nM | 1580 nM | 1640 nM | 620 nM | 3090 nM | 1180 nM | 1710 nM | 1630 nM | EC50 [26]: 3300 nM; EC50 [27]: 3000 nM; GI50 [21]: 1830 nM; EC50 [28]: 2200 nM; GI50 [22]: 1030 nM; GI50 [25]: 1060 nM; GI50 [24]: 810 nM; EC50 [29]: 3300 nM
C=C1C(=O)O[C@@H]2[C@H]3O[C@]3(C)CC/C=C(/COC(=O)c3cn(C)c4ccccc34)CC[C@@H]12 | 300 nM | 1420 nM | 1380 nM | 1410 nM | 1090 nM | 690 nM | 1460 nM | 440 nM | 1100 nM | 960 nM | 380 nM | 2 - 20 | 1190 nM | 1050 nM | 1810 nM | 1350 nM | 2390 nM | 1240 nM |  | 1140 nM | GI50 [15]: 340 nM; GI50 [21]: 1470 nM; GI50 [22]: 1010 nM; GI50 [25]: 510 nM; GI50 [24]: 820 nM
C=C1C(=O)O[C@@H]2[C@H]3O[C@]3(C)CC/C=C(/COC(=O)c3cc4ccccc4s3)CC[C@@H]12 | 510 nM | 1750 nM | 1750 nM | 1750 nM | 3520 nM | 1760 nM | 1520 nM | 1630 nM | 1550 nM | 1690 nM | 440 nM | 2 - 20 | 1470 nM | 1970 nM | 1810 nM | 1330 nM | 2890 nM | 1710 nM | 1460 nM | 2080 nM | GI50 [15]: 520 nM; GI50 [21]: 1830 nM; GI50 [22]: 1050 nM; GI50 [24]: 1500 nM
C=C1C(=O)O[C@@H]2C3O[C@]3(C)CC/C=C(\C)CC[C@@H]12 (stereo not given in full) | 14500 nM |  |  |  | 48400 nM | 21100 nM |  |  |  | 17300 nM | 17400 nM |  |  |  | 49000 nM |  |  |  | 9350 nM | 21500 nM | EC50 [26]: 6300 nM; EC50 [27]: 5200 nM; EC50 [28]: 1900 nM; EC50 [29]: 13000 nM

Source: ChEMBL document CHEMBL4138104, “Indole carboxylic acid esters of melampomagnolide B are potent anticancer agents against both hematological and solid tumor cells” (Eur J Med Chem, 2017)
